ChEMBL document CHEMBL1142972, “Novel N-substituted indol-3-ylglyoxylamides probing the LDi and L1/L2 lipophilic regions of the benzodiazepine receptor site in search for subtype-selective ligands” (J Med Chem, 2007)
The source made the active and inactive calls. The calls are words filed in the database; no cut-off is given here.

How the values were obtained:
[1] = Displacement of [3H]flumazenil from benzodiazepine receptor in bovine brain membranes; assay type: cell membranes, Bos taurus
[2] = target: GABA-A receptor; alpha-1/beta-2/gamma-2 (Rattus norvegicus, UniProt P18508+P62813+P63138); test: Displacement of [3H]flumazenil from rat GABAA alpha-1-beta-2-gamma-2 expressed in HEK293 cells; assay type: cell-based
Sequence of GABA-A receptor; alpha-1/beta-2/gamma-2 (P18508 whole entry): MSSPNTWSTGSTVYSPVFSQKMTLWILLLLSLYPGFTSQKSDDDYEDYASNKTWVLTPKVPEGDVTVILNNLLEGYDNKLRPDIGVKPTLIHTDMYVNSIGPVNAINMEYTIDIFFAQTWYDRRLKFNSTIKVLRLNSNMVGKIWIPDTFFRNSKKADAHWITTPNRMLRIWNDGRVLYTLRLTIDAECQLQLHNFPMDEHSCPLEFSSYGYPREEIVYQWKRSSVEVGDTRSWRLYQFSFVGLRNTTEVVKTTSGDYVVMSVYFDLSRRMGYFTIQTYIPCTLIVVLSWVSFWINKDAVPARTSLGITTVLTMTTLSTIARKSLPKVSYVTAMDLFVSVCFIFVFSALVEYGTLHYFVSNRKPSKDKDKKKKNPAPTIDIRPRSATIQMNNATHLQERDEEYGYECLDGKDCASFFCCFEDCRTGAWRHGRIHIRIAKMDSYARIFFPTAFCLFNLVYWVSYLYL
Sequence of GABA-A receptor; alpha-1/beta-2/gamma-2 (P62813 whole entry): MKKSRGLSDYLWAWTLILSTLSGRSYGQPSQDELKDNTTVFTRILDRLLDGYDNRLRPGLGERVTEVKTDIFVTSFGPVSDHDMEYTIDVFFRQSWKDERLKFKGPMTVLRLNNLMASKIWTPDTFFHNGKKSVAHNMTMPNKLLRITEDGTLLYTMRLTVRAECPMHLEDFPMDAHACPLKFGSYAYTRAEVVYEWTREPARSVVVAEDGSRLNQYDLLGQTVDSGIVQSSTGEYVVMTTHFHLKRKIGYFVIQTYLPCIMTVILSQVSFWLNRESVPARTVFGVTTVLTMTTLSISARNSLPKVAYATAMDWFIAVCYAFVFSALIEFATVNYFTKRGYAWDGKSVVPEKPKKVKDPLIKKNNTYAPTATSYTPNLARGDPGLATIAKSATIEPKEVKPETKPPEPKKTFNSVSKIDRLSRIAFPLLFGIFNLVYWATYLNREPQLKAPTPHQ
Sequence of GABA-A receptor; alpha-1/beta-2/gamma-2 (P63138 whole entry): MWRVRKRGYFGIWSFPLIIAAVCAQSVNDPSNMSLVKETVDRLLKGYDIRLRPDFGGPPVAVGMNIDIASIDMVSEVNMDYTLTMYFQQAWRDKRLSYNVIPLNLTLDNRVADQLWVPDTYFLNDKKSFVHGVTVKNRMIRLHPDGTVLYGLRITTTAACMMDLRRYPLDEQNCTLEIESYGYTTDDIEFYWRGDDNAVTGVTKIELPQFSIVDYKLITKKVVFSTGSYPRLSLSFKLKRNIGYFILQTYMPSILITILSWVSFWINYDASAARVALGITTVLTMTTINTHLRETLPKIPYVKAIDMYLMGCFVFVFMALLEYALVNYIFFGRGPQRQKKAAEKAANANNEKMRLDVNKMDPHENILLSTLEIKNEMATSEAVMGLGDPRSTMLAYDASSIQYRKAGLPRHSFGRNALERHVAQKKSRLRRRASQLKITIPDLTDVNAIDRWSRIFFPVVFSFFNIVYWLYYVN
Procedure, shortened: (§1)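 Crude membranes from HEK293 cells stably expressing rat GABAA subtypes, cells grown in DMEM/F-12 with 10% FBS at 37 °C, 5% CO2. Homogenized in 10 mM potassium phosphate pH 7.4, spun at 48 000g for 30 min at 4 °C, washed twice, resuspended with 100 mM KCl. [3H]flumazenil displacement; Ki as mean ± SEM of three determinations in triplicate.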

[3] = target: GABA A receptor alpha-2/beta-2/gamma-2 (Rattus norvegicus) (UniProt P18508+P23576+P63138); test: Displacement of [3H]flumazenil from rat GABAA alpha-2-beta-2-gamma-2 expressed in HEK293 cells at 10 uM; assay type: cell-based
Procedure, shortened: (§2)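 [3H]flumazenil competition in membranes of HEK293 cells stably expressing rat GABAA subtypes, prepared in 10 mM potassium phosphate pH 7.4 (48 000g, 4 °C, two washes, final buffer with 100 mM KCl). Single test concentration of 10 µM; % inhibition of specific binding, mean ± SEM of three determinations in triplicate.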

[4] = target: GABA A receptor alpha-5/beta-3/gamma-2 (Rattus norvegicus) (UniProt P18508+P19969+P63079); test: Displacement of [3H]flumazenil from rat GABAA alpha-5-beta-3-gamma-2 expressed in HEK293 cells at 10 uM; assay type: cell-based; procedure, shortened: as §2
[5] = target: GABA A receptor alpha-2/beta-2/gamma-2 (Rattus norvegicus, UniProt P18508+P23576+P63138); test: Displacement of [3H]flumazenil from rat GABAA alpha-2-beta-2-gamma-2 expressed in HEK293 cells; assay type: cell-based; procedure, shortened: as §1
Sequence of GABA A receptor alpha-2/beta-2/gamma-2 (P18508 whole entry): as the sequence (P18508 whole entry) above
Sequence of GABA A receptor alpha-2/beta-2/gamma-2 (P23576 whole entry): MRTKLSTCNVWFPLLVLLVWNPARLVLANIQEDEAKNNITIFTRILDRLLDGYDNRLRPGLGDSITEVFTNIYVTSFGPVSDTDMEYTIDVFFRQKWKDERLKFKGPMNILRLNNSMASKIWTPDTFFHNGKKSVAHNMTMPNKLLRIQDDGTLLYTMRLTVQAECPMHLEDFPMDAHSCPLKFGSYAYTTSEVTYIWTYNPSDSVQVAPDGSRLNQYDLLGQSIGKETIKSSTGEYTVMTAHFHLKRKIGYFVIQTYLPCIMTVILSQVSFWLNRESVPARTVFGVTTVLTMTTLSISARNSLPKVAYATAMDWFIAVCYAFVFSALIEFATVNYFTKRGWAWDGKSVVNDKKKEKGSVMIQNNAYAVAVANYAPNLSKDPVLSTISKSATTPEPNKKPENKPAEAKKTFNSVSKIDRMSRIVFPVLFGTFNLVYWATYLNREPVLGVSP
Sequence of GABA A receptor alpha-2/beta-2/gamma-2 (P63138 whole entry): as the sequence (P63138 whole entry) above

[6] = target: GABA A receptor alpha-5/beta-3/gamma-2 (Rattus norvegicus, UniProt P18508+P19969+P63079); test: Displacement of [3H]flumazenil from rat GABAA alpha-5-beta-3-gamma-2 expressed in HEK293 cells; assay type: cell-based; procedure, shortened: as §1
Sequence of GABA A receptor alpha-5/beta-3/gamma-2 (P18508 whole entry): as the sequence (P18508 whole entry) above
Sequence of GABA A receptor alpha-5/beta-3/gamma-2 (P19969 whole entry): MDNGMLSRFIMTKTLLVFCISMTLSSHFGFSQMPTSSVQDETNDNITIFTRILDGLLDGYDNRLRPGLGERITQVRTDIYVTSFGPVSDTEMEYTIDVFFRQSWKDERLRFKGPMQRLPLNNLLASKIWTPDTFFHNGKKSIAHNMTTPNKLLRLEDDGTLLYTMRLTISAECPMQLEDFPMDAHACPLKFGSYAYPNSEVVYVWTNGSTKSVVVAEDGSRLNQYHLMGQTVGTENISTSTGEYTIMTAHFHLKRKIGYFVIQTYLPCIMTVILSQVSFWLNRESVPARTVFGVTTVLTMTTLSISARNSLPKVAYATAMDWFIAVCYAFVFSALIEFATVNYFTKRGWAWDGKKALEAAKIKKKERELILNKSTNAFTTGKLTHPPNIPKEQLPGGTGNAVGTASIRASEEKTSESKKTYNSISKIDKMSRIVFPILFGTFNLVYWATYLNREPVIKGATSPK
Sequence of GABA A receptor alpha-5/beta-3/gamma-2 (P63079 whole entry): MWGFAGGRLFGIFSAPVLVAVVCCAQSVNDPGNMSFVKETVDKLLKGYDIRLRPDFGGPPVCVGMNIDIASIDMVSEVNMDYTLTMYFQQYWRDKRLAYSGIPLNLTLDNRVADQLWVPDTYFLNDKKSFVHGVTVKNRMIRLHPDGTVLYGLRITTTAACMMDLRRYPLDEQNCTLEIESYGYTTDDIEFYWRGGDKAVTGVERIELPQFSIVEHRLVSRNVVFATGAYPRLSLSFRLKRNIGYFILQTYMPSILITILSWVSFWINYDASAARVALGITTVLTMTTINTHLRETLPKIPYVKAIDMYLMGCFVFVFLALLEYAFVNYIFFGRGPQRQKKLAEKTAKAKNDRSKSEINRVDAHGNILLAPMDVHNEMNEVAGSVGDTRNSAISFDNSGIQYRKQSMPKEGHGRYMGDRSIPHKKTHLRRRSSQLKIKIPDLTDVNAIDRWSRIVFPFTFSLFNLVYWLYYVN

[7] = species on record: Bos taurus; test: Displacement of [3H]flumazenil from benzodiazepine receptor in bovine brain membranes at 10 uM; assay type: cell membranes
Procedure, shortened: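 Bovine cerebral cortex membranes, freeze-thawed once and washed in 50 mM Tris-citrate pH 7.4, used for competition against [3H]flumazenil. Test compound at a fixed 10 µM; read-out is % inhibition of specific binding, as mean of three determinations run in triplicate.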

[8] = test system: Mus musculus; test: Decrease in spontaneous motor activity in Balb/C mouse at 10 mg/kg, ip; assay type: functional, organism-based; design: dose 10 mg/kg
[9] = target: GABA-A receptor; alpha-1/beta-2/gamma-2 (Rattus norvegicus) (UniProt P18508+P62813+P63138); test: Agonist activity at rat GABAA alpha-1-beta-2-gamma-2 expressed in HEK293 cells assessed as chloride influx; assay type: functional, cell-based

Compound | Ki [1] [nM] | Ki [2] [nM] | inhibition [7] [%] | also measured
CCCCNC(=O)C(=O)c1c[nH]c2ccccc12 | 3720 | 1170 |  | inhibition [3]: 7%; inhibition [4]: 28%
O=C(NCc1ccc(Br)cc1)C(=O)c1c[nH]c2ccccc12 | 93 | 17 |  | Ki [5]: 81 nM; Ki [6]: 1440 nM
CC(C)(C)NC(=O)C(=O)c1c[nH]c2ccccc12 |  |  | 7 | 
CCC(C)NC(=O)C(=O)c1c[nH]c2ccc([N+](=O)[O-])cc12 (stereo unspecified) | 412 |  |  | 
C[Si](C)(C)C#Cc1ccc(CNC(=O)C(=O)c2c[nH]c3ccc([N+](=O)[O-])cc23)cc1 |  |  | 21 | 
CCCCCCNC(=O)C(=O)c1c[nH]c2ccccc12 | 1650 |  |  | 
O=C(NCc1ccccc1)C(=O)c1c[nH]c2ccc([N+](=O)[O-])cc12 | 117 | 65 |  | inhibition [3]: 32%; inhibition [4]: 44%
O=C(NCc1ccccc1)C(=O)c1c[nH]c2ccccc12 | 120 | 346 |  | inhibition [3]: 39%; inhibition [4]: 46%
CC(C)CNC(=O)C(=O)c1c[nH]c2ccccc12 |  |  | 43 | 
Cc1ccc(CNC(=O)C(=O)c2c[nH]c3ccccc23)cc1 | 606 |  |  | 
C[Si](C)(C)CC#Cc1ccc(CNC(=O)C(=O)c2c[nH]c3ccccc23)cc1 |  |  | 3 | 
Cc1ccc(-c2nc3ccc(C)cn3c2CC(=O)N(C)C)cc1 |  |  |  | Activity [8]: Active
CC(C)NC(=O)C(=O)c1c[nH]c2ccccc12 | 2690 |  |  | 
CC(C)CNC(=O)C(=O)c1c[nH]c2ccc([N+](=O)[O-])cc12 |  |  | 5 | 
C#Cc1ccc(CNC(=O)C(=O)c2c[nH]c3ccccc23)cc1 | 164 | 250 |  | Ki [5]: 414 nM; Ki [6]: 1150 nM
C#Cc1ccc(CNC(=O)C(=O)c2c[nH]c3ccc([N+](=O)[O-])cc23)cc1 |  |  | 28 | 
CCCCCCNC(=O)C(=O)c1c[nH]c2ccc([N+](=O)[O-])cc12 |  |  | 53 | 

Compound | Ki [1] [nM] | Ki [2] [nM] | inhibition [7] [%] | also measured
CCCCCNC(=O)C(=O)c1c[nH]c2ccccc12 | 1480 |  |  | 
CC(C)(C)NC(=O)C(=O)c1c[nH]c2ccc([N+](=O)[O-])cc12 | 2800 |  |  | 
CCCCNC(=O)C(=O)c1c[nH]c2ccc([N+](=O)[O-])cc12 | 110 | 125 |  | Ki [5]: 553 nM; Ki [6]: 943 nM
Cc1ccc(CNC(=O)C(=O)c2c[nH]c3ccc([N+](=O)[O-])cc23)cc1 | 88 | 31.3 |  | inhibition [3]: 0%; inhibition [4]: 0%; Activity [9]: 78%; Activity [8]: Active
CCCCCNC(=O)C(=O)c1c[nH]c2ccc([N+](=O)[O-])cc12 | 4100 |  |  | 
CC#Cc1ccc(CNC(=O)C(=O)c2c[nH]c3ccccc23)cc1 | 3280 | 881 |  | inhibition [3]: 16%; inhibition [4]: 13%
O=C1CN=C(c2ccccc2Cl)c2cc([N+](=O)[O-])ccc2N1 [CLONAZEPAM] | 0.85 |  |  | 
CCc1ccc(CNC(=O)C(=O)c2c[nH]c3ccccc23)cc1 | 2160 | 559 |  | Ki [5]: 1600 nM; inhibition [4]: 40%
O=C(NCc1ccc(Br)cc1)C(=O)c1c[nH]c2ccc([N+](=O)[O-])cc12 |  |  | 31 | 
CCc1ccc(CNC(=O)C(=O)c2c[nH]c3ccc([N+](=O)[O-])cc23)cc1 |  |  | 42 | 
CCC(C)NC(=O)C(=O)c1c[nH]c2ccccc12 (stereo unspecified) |  |  | 34 | 
CC(C)NC(=O)C(=O)c1c[nH]c2ccc([N+](=O)[O-])cc12 | 57.8 | 15 |  | Ki [5]: 175 nM; Ki [6]: 498 nM
C[Si](C)(C)C#Cc1ccc(CNC(=O)C(=O)c2c[nH]c3ccccc23)cc1 |  |  | 29 | 
CC#Cc1ccc(CNC(=O)C(=O)c2c[nH]c3ccc([N+](=O)[O-])cc23)cc1 |  |  | 0 | 
CN1C(=O)CN=C(c2ccccc2)c2cc(Cl)ccc21 [DIAZEPAM] | 10 |  |  | Activity [9]: 72%
C[Si](C)(C)CC#Cc1ccc(CNC(=O)C(=O)c2c[nH]c3ccc([N+](=O)[O-])cc23)cc1 |  |  | 0 | 
